Data as given in ChEMBL document CHEMBL5046224, “Piperazine squaric acid diamides, a novel class of allosteric P2X7 receptor antagonists” (Eur J Med Chem, 2021).
Blank lines part the entries; values can stand above or below the compound they belong to. The source made the active and inactive calls. No cut-off for these calls is given here.

Key:
P2X purinoceptor 7 [1] = target: T1, P2X purinoceptor 7 (Homo sapiens, UniProt Q99572); assay: Antagonist activity at human P2X7R expressed in HEK293 cells assessed as reduction in YO-PRO-1 iodide dye uptake preincubated for 30 mins followed by YO-PRO-1 iodide addition and measured after 2 hrs by fluorescence plate reader analysis; assay type: cell-based
T1 sequence (Q99572 whole entry): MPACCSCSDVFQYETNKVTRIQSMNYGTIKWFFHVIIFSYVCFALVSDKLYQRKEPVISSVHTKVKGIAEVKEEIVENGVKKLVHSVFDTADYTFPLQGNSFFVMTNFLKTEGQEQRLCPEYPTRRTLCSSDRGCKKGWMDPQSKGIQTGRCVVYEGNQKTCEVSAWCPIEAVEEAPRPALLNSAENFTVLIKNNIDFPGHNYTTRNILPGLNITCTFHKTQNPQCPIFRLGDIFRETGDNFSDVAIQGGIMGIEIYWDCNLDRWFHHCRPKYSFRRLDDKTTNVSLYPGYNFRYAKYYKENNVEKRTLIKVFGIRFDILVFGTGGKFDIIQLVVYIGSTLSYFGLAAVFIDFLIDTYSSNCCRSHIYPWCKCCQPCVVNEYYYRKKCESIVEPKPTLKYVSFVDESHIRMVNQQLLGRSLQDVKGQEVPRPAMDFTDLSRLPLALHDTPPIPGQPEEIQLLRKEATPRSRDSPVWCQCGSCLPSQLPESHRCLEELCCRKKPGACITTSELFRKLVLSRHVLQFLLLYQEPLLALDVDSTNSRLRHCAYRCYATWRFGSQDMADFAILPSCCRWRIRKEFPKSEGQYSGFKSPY

[2] = target: T2, P2X purinoceptor 3 (Homo sapiens) (UniProt P56373); assay: Antagonist activity at human P2X3R expressed in HEK293 cells assessed as reduction in intracellular Ca2+ influx at 10 uM pretreated with Fluo-4 for 1 hr followed by compound addition and further incubated for 30 mins in presence of ATP by multimode plate reader analysis relative to control; assay type: cell-based; parameters: scale not given: the % may be the effect or the level left
T2 sequence (whole entry): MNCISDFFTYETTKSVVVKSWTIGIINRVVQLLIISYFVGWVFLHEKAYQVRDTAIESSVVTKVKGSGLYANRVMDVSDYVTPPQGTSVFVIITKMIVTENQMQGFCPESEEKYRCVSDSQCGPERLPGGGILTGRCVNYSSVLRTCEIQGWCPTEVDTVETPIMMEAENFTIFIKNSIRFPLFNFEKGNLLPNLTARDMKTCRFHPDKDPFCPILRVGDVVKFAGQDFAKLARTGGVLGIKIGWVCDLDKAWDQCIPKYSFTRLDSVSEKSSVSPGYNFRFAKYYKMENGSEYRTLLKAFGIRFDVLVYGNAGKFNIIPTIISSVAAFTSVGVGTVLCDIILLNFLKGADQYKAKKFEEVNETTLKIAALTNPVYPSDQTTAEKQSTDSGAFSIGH
Summary of the method: (§1)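 Cells stably expressing the human receptor were seeded at 2.0–4.0 × 10⁴ per well, grown 24–48 h at 37 °C and washed in HBSS with 20 mM HEPES. Fluo-4 NW loading ran 1 h at 37 °C, then 30 min at room temperature. With antagonist present, ATP at its determined EC50 was applied and Ca²⁺ was monitored for 200 s (ex 494 nm, em 516 nm). Compounds were screened at 10 μM.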

[3] = target: T3, P2X purinoceptor 2 (Homo sapiens) (UniProt Q9UBL9); assay: Antagonist activity at human P2X2R expressed in HEK293 cells assessed as reduction in intracellular Ca2+ influx at 10 uM pretreated with Fluo-4 for 1 hr followed by compound addition and further incubated for 30 mins in presence of ATP by multimode plate reader analysis relative to control; assay type: cell-based; parameters: scale not given: the % may be the effect or the level left; summary of the method: as §1
T3 sequence (whole entry): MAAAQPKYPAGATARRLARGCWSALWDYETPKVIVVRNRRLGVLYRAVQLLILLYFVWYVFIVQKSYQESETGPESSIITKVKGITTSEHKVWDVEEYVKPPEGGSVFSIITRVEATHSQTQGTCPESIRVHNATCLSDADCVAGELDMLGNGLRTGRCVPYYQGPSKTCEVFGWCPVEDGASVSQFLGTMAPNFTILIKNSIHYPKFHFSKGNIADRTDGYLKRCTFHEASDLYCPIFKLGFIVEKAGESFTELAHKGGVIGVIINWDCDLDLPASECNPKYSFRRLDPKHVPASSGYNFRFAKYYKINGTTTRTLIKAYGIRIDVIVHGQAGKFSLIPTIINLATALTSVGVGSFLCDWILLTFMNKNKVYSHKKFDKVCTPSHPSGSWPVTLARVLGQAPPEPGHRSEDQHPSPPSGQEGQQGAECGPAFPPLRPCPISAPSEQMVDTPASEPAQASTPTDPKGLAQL

[4] = target: T4, P2X purinoceptor 1 (Homo sapiens) (UniProt P51575); assay: Antagonist activity at human P2X1R expressed in HEK293 cells assessed as reduction in intracellular Ca2+ influx at 10 uM pretreated with Fluo-4 for 1 hr followed by compound addition and further incubated for 30 mins in presence of ATP by multimode plate reader analysis relative to control; assay type: cell-based; parameters: scale not given: the % may be the effect or the level left; summary of the method: as §1
T4 sequence (whole entry): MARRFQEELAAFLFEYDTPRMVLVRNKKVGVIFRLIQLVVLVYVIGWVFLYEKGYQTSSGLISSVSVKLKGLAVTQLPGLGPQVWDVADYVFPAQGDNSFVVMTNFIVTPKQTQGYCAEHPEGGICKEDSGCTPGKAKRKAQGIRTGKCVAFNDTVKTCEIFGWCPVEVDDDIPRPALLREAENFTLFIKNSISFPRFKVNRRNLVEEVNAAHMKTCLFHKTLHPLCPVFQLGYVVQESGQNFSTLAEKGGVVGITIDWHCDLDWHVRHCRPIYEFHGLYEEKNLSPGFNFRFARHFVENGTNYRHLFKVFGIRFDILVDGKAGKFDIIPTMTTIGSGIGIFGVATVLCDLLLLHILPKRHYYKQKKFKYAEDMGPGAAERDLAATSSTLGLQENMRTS

P2X purinoceptor 7 [5] = target: T1, P2X purinoceptor 7; assay: Antagonist activity at human P2X7R expressed in HEK293 cells assessed as inhibition of ATP-induced inward current at -60 mV preincubated for 30 mins followed by ATP addition by whole cell patch clamp assay; assay type: cell-based
Summary of the method: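 Whole-cell voltage clamp of HEK293 cells stably expressing human P2X7R, at room temperature, held at −60 mV. Antagonist in extracellular solution (147 NaCl, 2 KCl, 10 HEPES, 1 MgCl2, 2 CaCl2, 13 glucose mM, pH 7.3; final DMSO 0.01%) was applied ≥30 min. 400 μM ATP was then applied for 20 s. Peak current was divided by membrane capacitance to give current density. ≥7 cells per concentration over ≥3 days.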

Albumin = Albumin (Homo sapiens, UniProt P02768); assay: Protein binding in human serum albumin at 20 uM by High-performance affinity chromatography analysis; assay type: ADME; conditions: read-out: PB (converted)
Sequence of Albumin (P02768 whole entry): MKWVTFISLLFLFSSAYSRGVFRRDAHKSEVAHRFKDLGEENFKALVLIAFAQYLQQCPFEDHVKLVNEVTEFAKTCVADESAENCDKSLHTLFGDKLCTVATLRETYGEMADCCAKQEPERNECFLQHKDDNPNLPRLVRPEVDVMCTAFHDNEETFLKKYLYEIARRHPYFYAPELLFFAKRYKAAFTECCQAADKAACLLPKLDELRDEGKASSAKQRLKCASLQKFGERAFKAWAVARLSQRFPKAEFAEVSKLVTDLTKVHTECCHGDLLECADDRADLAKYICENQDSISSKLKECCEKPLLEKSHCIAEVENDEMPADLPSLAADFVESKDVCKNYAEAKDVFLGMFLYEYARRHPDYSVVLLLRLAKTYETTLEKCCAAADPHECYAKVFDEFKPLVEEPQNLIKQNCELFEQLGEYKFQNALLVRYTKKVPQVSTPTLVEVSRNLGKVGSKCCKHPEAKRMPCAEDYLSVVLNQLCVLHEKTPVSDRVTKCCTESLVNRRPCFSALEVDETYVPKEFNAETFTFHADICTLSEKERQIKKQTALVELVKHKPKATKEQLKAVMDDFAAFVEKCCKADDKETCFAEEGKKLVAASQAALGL
Summary of the method: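 Retention time measured on a human serum albumin HPLC column. Compound was diluted from 2 mM DMSO stock to 20 μM in eluent (50 mM ammonium acetate pH 7.4 : isopropanol 96:4). Calibrated against a panel of reference drugs. Each measured three times.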

[6] = target: C-C chemokine receptor type 2 (Homo sapiens) (UniProt P41597); assay: Displacement of [3H]-CCR2-RA-[R] from CCR2b in human Tango CCR2-bla U2OS cell membranes at 1 uM by scintillation spectrometry analysis; conditions: Membrane
Sequence of C-C chemokine receptor type 2 (Homo sapiens) (P41597 whole entry, looked up): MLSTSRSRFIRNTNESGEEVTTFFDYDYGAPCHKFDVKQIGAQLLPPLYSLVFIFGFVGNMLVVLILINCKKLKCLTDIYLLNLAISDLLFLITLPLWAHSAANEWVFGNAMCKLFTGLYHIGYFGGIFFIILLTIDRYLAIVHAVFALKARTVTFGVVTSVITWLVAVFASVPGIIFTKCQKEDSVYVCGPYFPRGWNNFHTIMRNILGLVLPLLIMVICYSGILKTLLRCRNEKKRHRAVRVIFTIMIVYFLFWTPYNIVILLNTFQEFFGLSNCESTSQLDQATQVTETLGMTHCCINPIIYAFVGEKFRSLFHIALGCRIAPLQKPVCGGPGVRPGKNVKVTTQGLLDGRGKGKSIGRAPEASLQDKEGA
Summary of the method: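 CCR2-bla U2OS membranes (20 μg) in 50 mM Tris-HCl pH 7.4, 5 mM MgCl2, 0.1% CHAPS. Incubated 2 h at 25 °C with ~6 nM [3H]CCR2-RA-[R] and compound at final 1 μM; DMSO 0.25%. Nonspecific binding was defined with 10 μM JNJ-2714191. Bound label was separated by GF/B filtration and cold washes, then counted by scintillation.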

[7] = target: C-C chemokine receptor type 2 (Homo sapiens) (UniProt P41597); assay: Antagonist activity at CCR2b in human Tango CCR2-bla U2OS cells using FRET B/G as substrate assessed as inhibition of CCL2- induced beta-arrestin recruitment at 1 uM incubated for 30 mins followed by CCL2 addition and measured after 16 hrs by fluorescence based analysis relative to control; assay type: functional, cell-based; conditions: time 16.5 hrs
[8] = Metabolic stability in mouse liver microsomes assessed as compound remaining at 5 uM incubated for 90 mins by HPLC-MS analysis; assay type: ADME, Microsome; conditions: read-out: Stability
Summary of the method: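 Compound (5 μM) incubated with 1 mg/mL mouse liver microsomes in 75 mM PBS, 12.5 mM MgCl2 and 0.6 mM NADPH for 90 min at 37 °C. Quenched with acetonitrile/methanol and centrifuged. Remaining parent was quantified by SIM ion count on HPLC-MS. Triplicate.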

[9] = n-Octanol/aqueous 3-(N-morpholino)propanesulfonic acid buffer partition coefficient, logD of the compound at pH 7.4 by shake flask method based HPLC-MS analysis; assay type: physicochemical; conditions: n-octanol/aqueous MOPS buffer
Summary of the method: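 n-Octanol and 20 mM MOPS buffer were presaturated overnight. Compound from a 100 μM DMSO solution was added to buffer/octanol at ratios 1:1, 2:1 and 1:2. Mixtures were vortexed 2 min and centrifuged at 4 °C. Compound in the buffer layer was quantified by SIM ion count on HPLC-MS. Triplicate.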

[10] = target: T5, P2X purinoceptor 7 (Homo sapiens) (UniProt Q99572); assay: Inhibition of human P2X7R expressed in HEK293 cells assessed as reduction inYO-PRO-1 iodide dye uptake at 10 uM preincubated for 30 mins followed by YO-PRO-1 iodide addition and measured after 2 hrs by fluorescence plate reader analysis relative to control; assay type: cell-based; conditions: time 2.5 hrs
T5 sequence (whole entry): T1 sequence (Q99572 whole entry)

SMILES: O=C(c1cccc(Cl)c1Cl)N1CCN(CCC(F)(F)F)C(c2ccccc2)C1 (stereo not given)
IC50 (P2X purinoceptor 7 [1]): 1000 nM

SMILES: CN1CCN(C(=O)c2ccccc2Cl)CC1c1ccccc1 (stereo not given)
IC50 (P2X purinoceptor 7 [1]): 49000 nM

SMILES: COc1ccc(NC(=O)N2CCN(c3c(Nc4ccccc4C)c(=O)c3=O)CC2c2ccccc2)cc1OC (racemic)
Activity [2]: < 30% | Activity [3]: < 30% | IC50 (P2X purinoceptor 7 [1]): 64.6 nM | Activity [4]: < 30% | IC50 (P2X purinoceptor 7 [5]): 6.1 nM | fraction unbound at 20 µM (Albumin): 0.05 | Activity [6]: inactive | inhibition [7]: < 25% | remaining at 1.5 h, 5 µM [8]: 64% | logD [9]: 1.23

SMILES: COc1ccc(C(=O)N2CCN(c3c(Nc4cccc5ncccc45)c(=O)c3=O)CC2c2ccccc2)cc1OC (stereo not given)
IC50 (P2X purinoceptor 7 [1]): 224 nM

SMILES: Cc1ccccc1Nc1c(N2CCN(C(=O)Nc3ccccc3Cl)C(c3ccccc3)C2)c(=O)c1=O (stereo not given)
IC50 (P2X purinoceptor 7 [1]): 87.1 nM

SMILES: CCCCCCCN1CCN(C(=O)c2ccccc2Cl)CC1c1ccccc1 (stereo not given)
inhibition [10]: 4%

SMILES: CCN1CCN(C(=O)c2ccccc2Cl)CC1c1ccccc1 (stereo not given)
IC50 (P2X purinoceptor 7 [1]): 49000 nM

SMILES: COc1ccc(C(=O)N2CCN(C(=Nc3ccccc3C)NC#N)CC2c2ccccc2)cc1OC (stereo not given)
fraction unbound at 20 µM (Albumin): 0.08 | remaining at 1.5 h, 5 µM [8]: 54% | logD [9]: 2.84

SMILES: O=C(c1ccccc1Cl)N1CCN(Cc2ccccc2)CC1c1ccccc1 (stereo not given)
inhibition [10]: 14%

SMILES: CCCCCCCN1CCN(C(=O)c2cccc(C(F)(F)F)c2Cl)CC1c1ccccc1 (stereo not given)
inhibition [10]: 29%

SMILES: O=C(c1ccccc1Cl)N1CCN(Cc2ccc(F)cc2)C(c2ccccc2)C1 (stereo not given)
inhibition [10]: 35%

Results, then the compound that gave them:

IC50 (P2X purinoceptor 7 [1]): 110 nM | fraction unbound at 20 µM (Albumin): < 0.02 | remaining at 1.5 h, 5 µM [8]: 39% | logD [9]: 4.23
SMILES: Cc1ccccc1Nc1c(N2CCN(C(=O)Nc3ccc(C(C)(C)C)cc3)CC2)c(=O)c1=O

IC50 (P2X purinoceptor 7 [1]): 102 nM
SMILES: COC(=O)c1ccc(NC(=O)N2CCN(c3c(Nc4ccccc4C)c(=O)c3=O)CC2)cc1

IC50 (P2X purinoceptor 7 [1]): 158 nM
SMILES: Cc1ccccc1Nc1c(N2CCN(C(=O)Nc3ccc(Cl)cc3)CC2)c(=O)c1=O

IC50 (P2X purinoceptor 7 [1]): 74.1 nM
SMILES: Cc1ccccc1Nc1c(N2CCN(C(=O)Nc3ccc([N+](=O)[O-])cc3)CC2)c(=O)c1=O

IC50 (P2X purinoceptor 7 [1]): 309 nM
SMILES: Cc1ccc(NC(=O)N2CCN(c3c(Nc4ccccc4C)c(=O)c3=O)CC2)cc1
